Test results as given in ChEMBL document CHEMBL1134290, “A novel anti-ischemic ATP-sensitive potassium channel (K(ATP)) opener without vasorelaxation: N-(6-aminobenzopyranyl)-N'-benzyl-N' '-cyanoguanidine analogue” (J Med Chem, 2001).

Experiments:
Rattus norvegicus [1] = species on record: Rattus norvegicus; experiment: (§1) Reduction rate of LDH release from neuronal cells injured by iron […]; assay type: functional
Procedure, shortened: (§2)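 Cortical neurons from E17-18 rat embryos, cultured 7-9 days at 37 °C, 5% CO2. Serum lowered to 0.2% in MEM. Pretreated 30 min with compound in DMSO (final ≤0.2%), then FeSO4 at 50 µM final for 24 h. LDH released into medium measured; reduction of LDH release taken relative to control. Four determinations averaged.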

Rattus norvegicus [2] = experiment: Ratio of myocardial infarct zone to area at risk (IZ/AAR) in ischemic myocardium damage rat model (Cardioprotective effect) at 0.3 mg/Kg; assay type: functional
Procedure, shortened: (§3)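 Male Sprague-Dawley rats (350-450 g), pentobarbital 75 mg/kg i.p., ventilated 60/min at 10 mL/kg, 37 °C. Vehicle or compound given via femoral vein over 30 min, with or without glibenclamide or 5-HD. Left coronary occlusion 45 min, reperfusion 90 min. Risk zone marked by Evans blue after reocclusion. LV slices stained with TTC at 37 °C, pH 7.4, 15 min. Infarct area summed, divided by AAR weight; n = 3 or more.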

Rattus norvegicus [3] = experiment: Ratio of myocardial infarct zone to area at risk […] in ischemic myocardium damage rat model (Cardioprotective effect) at 0.3 mg/Kg; assay type: functional; procedure, shortened: as §3
Rattus norvegicus [4] = species on record: Rattus norvegicus; experiment: as §1; assay type: functional, cell-based
Rattus norvegicus [5] = species on record: Rattus norvegicus; experiment: Inhibition of methoxamine-contracted rat aorta (Vasorelaxant potency); assay type: functional
Procedure, shortened: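 Rat aortic rings (Sprague-Dawley, 350-450 g; 3 mm rings, adipose removed) held in oxygenated modified Krebs-Henseleit PSS at 37 °C under 2 g resting tension, stabilised 1 h. Once methoxamine contraction reached a maintained maximum, compound added cumulatively at 1, 3, 10, 30 µM. Relaxation taken as change in maximal methoxamine constriction and plotted as concentration-relaxation curve.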

Rattus norvegicus [6] = species on record: Rattus norvegicus; experiment: Reduction rate of LDH release from rat neuronal cells injured by iron […]; assay type: functional; procedure, shortened: as §2
Rattus norvegicus [7] = experiment: Ratio of myocardial infarct zone to area at risk […] in ischemic myocardium damage rat model (Cardioprotective effect) in the presence of 5-HD (10 mg/kg); assay type: functional; procedure, shortened: as §3
Rattus norvegicus [8] = experiment: Ratio of myocardial infarct zone to area at risk(IZ/AAR)in ischemic myocardium damage rat model (Cardioprotective effect) at 0.3 mg/kg; Not determined; assay type: functional; procedure, shortened: as §3
Rattus norvegicus [9] = experiment: Ratio of myocardial infarct zone to area at risk […] in ischemic myocardium damage rat model (Cardioprotective effect) in the presence of Gliben 1 mg/kg; assay type: functional; procedure, shortened: as §3
Rattus norvegicus [10] = experiment: Ratio of myocardial infarct zone to area at risk […] in ischemic myocardium damage rat model (Cardioprotective effect) at 0.1 mg/Kg; assay type: functional; procedure, shortened: as §3
Rattus norvegicus [11] = experiment: Ratio of myocardial infarct zone to area at risk(IZ/AAR)in ischemic myocardium damage rat model (Cardioprotective effect) at 1 mg/kg; Not determined; assay type: functional; procedure, shortened: as §3
Rattus norvegicus [12] = experiment: Ratio of myocardial infarct zone to area at risk(IZ/AAR)in ischemic myocardium damage rat model (Cardioprotective effect) at 0.1 mg/kg; assay type: functional; procedure, shortened: as §3
Rattus norvegicus [13] = experiment: Ratio of myocardial infarct zone to area at risk […] in ischemic myocardium damage rat model (Cardioprotective effect) at 1 mg/Kg; assay type: functional; procedure, shortened: as §3
Rattus norvegicus [14] = experiment: Ratio of myocardial infarct zone to area at risk (IZ/AAR) in ischemic myocardium damage rat model (Cardioprotective effect) in the presence of Gliben 1 mg/kg; assay type: functional; procedure, shortened: as §3
Rattus norvegicus [15] = experiment: Ratio of myocardial infarct zone to area at risk (IZ/AAR) in ischemic myocardium damage rat model (Cardioprotective effect) in the presence of 5-HD (10 mg/kg); assay type: functional; procedure, shortened: as §3

Row | Structure (SMILES) | inhibition at 30 µM (Rattus norvegicus [1]) [%] | Effect (Rattus norvegicus [2]) [%] | Effect (Rattus norvegicus [3]) [%] | also measured
1 | COC(OC)[C@]1(C)Oc2ccc([N+](=O)[O-])cc2[C@@H](N/C(=N/C#N)NCc2ccccc2)[C@@H]1O | 37 |  |  | 
2 | COC(OC)[C@@]1(C)Oc2ccc(N)cc2[C@H](/N=C(\NC#N)NCc2ccccc2)[C@H]1O |  | 51 | 33 | IC50 (Rattus norvegicus [4]): 9.2 µM
3 | COC(OC)[C@]1(C)Oc2ccc(NC(C)=O)cc2[C@H](/N=C(\NC#N)NCc2ccccc2)[C@@H]1O | 25 | 45 | 41 | 
4 | COC(OC)[C@]1(C)Oc2ccc([N+](=O)[O-])cc2[C@@H](/N=C(\NC#N)Nc2ccc(Cl)cc2)[C@@H]1O | 61 | 52 | 37 | IC50 (Rattus norvegicus [5]; Rattus norvegicus, Aorta): 17.5 µM
5 | CC1(C)COC([C@]2(C)Oc3ccc(N)cc3[C@H](/N=C(\NC#N)NCc3ccccc3)[C@@H]2O)OC1 | 60 | 56 | 42 | 
6 | COC(OC)[C@]1(C)Oc2ccc([N+](=O)[O-])cc2[C@@H](/N=C(\NC#N)Nc2cccc(Cl)c2)[C@@H]1O | 70 | 40 | 47 | IC50 (Rattus norvegicus [5]; Rattus norvegicus, Aorta): 30.5 µM
7 | COc1ccc(N/C(=N/[C@H]2c3cc([N+](=O)[O-])ccc3O[C@@](C)(C(OC)OC)[C@H]2O)NC#N)cc1 | 45 | 43 | 38 | 
8 | COC(OC)[C@]1(C)Oc2ccc(N)cc2[C@@H](/N=C(\NC#N)NCc2ccccc2)[C@@H]1O |  | 46 | 39 | IC50 (Rattus norvegicus [4]): 8 µM
9 | COC(OC)[C@]1(C)Oc2ccc(N)cc2[C@H](/N=C(\NC#N)NCc2ccccc2)[C@H]1O |  | 51 | 38 | IC50 (Rattus norvegicus [4]): 4.1 µM
10 | CC1(C)Oc2ccc(C#N)cc2[C@@H](/N=C(\NC#N)Nc2ccc(Cl)cc2)[C@@H]1O |  | 39 | 39 | IC50 (Rattus norvegicus [5]; Rattus norvegicus, Aorta): 3.2 µM; inhibition at 30 µM (Rattus norvegicus [6]): 20%
11 | COC(OC)C1(C)Oc2ccc([N+](=O)[O-])cc2C(/N=C(\NC#N)Nc2ccc(Cl)cc2)[C@@H]1O (single isomer, unassigned) | 58 | 46 | 46 | 
12 | COC(OC)C1(C)Oc2ccc([N+](=O)[O-])cc2C(/N=C(\NC#N)NCc2ccccc2)[C@@H]1O (single isomer, unassigned) | 7 | 49 | 37 | 
13 | CC1(C2OCCO2)Oc2ccc(N)cc2C(/N=C(\NC#N)NCc2ccccc2)[C@@H]1O (single isomer, unassigned) | 3.6 | 52 | 32 | 
14 | COC(OC)C1(C)Oc2ccc(NS(C)(=O)=O)cc2C(/N=C(\NC#N)NCc2ccccc2)[C@@H]1O (single isomer, unassigned) | 10 | 43 | 35 | 
15 | COc1ccc(CN/C(=N/C2c3cc(N)ccc3OC(C)(C(OC)OC)[C@H]2O)NC#N)cc1 (single isomer, unassigned) |  | 42 | 37 | IC50 (Rattus norvegicus [4]): 4.1 µM
16 | COC(OC)C1(C)Oc2ccc(N)cc2C(/N=C(\NC#N)NCc2ccccc2)[C@@H]1O (single isomer, unassigned) |  | 37 | 35 | Effect (Rattus norvegicus [7]): 35%; Effect (Rattus norvegicus [8]): 37%; Effect (Rattus norvegicus [9]): 33%; Effect (Rattus norvegicus [10]): 34%; Effect (Rattus norvegicus [11]): 34%; Effect (Rattus norvegicus [12]): 42%; Effect (Rattus norvegicus [13]): 35%; Effect (Rattus norvegicus [14]): 51%; IC50 (Rattus norvegicus [4]): 2.2 µM; Effect (Rattus norvegicus [15]): 46%
17 | COC(OC)C1(C)Oc2ccc([N+](=O)[O-])cc2C(N/C(=N/C#N)NCc2ccccc2)[C@H]1O (single isomer, unassigned) |  |  |  | IC50 (Rattus norvegicus [5]; Rattus norvegicus, Aorta): 7.3 µM
18 | COC(OC)[C@@]1(C)Oc2ccc([N+](=O)[O-])cc2C(N/C(=N/C#N)NCc2ccccc2)[C@H]1O (single isomer, unassigned) |  | 49 | 38 | IC50 (Rattus norvegicus [5]): 9.8 µM
